Data published in ChEMBL document CHEMBL1127547, “Synthesis and biological activities of a new set of irreversibly acting 2-(4'-isothiocyanatobenzyl)imidazoline analogs in rat thoracic aorta” (J Med Chem, 1994).
“And” between values parts separate entries of the source, which are not always exact repeats. Identical values can stand only once.

What was measured:
Rattus norvegicus [1] = organism: Rattus norvegicus; assay: Percent of maximal contractile response to compound in rat thoracic aorta strips in the presence of nifedipine
In short: (§1)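 Aortic strips were pretreated with nifedipine 10^-6 M for 60 min. The stock was 0.01 M in EtOH, diluted in 0.01 M sodium phosphate, pH 7.4. Cumulative analog curves followed, read 35–45 min after each addition. Emax is expressed relative to the compound alone. Mean ± SEM, n = 3–4; paired comparison.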

Rattus norvegicus [2] = organism: Rattus norvegicus; assay: Percent of maximal contractile response to compound with phenoxybenzamine pretreatment on rat thoracic aorta strips
In short: (§2)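 Rat aortic strips (male Sprague-Dawley) were pretreated with phenoxybenzamine 3×10^-6 M for 20 min and washed before cumulative analog curves were run. Responses were taken 20–30 min after each addition. Maximal contraction is expressed relative to 30 μM phenylephrine, obtained before pretreatment. Mean ± SEM, n = 4–7; Student's t test against the untreated control.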

Rattus norvegicus [3] = organism: Rattus norvegicus; assay: Percent of maximal contractile response to compound without phenoxybenzamine pretreatment on rat thoracic aorta strips
In short: (§3)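 Helically cut thoracic aorta strips from male Sprague-Dawley rats (300–450 g) in a 10-mL water-jacketed bath of physiological salt solution. After 1 h equilibration, strips were primed with 10^-8 M phenylephrine, and a phenylephrine curve (10^-9 to 3×10^-5 M) was run. Cumulative analog curves were read 20–30 min after each addition. Emax is given relative to the 30 μM phenylephrine maximum. Mean ± SEM, n = 4–7.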

Rattus norvegicus [4] = organism: Rattus norvegicus; assay: Percent of maximal contractile response to compound in rat thoracic aorta strips; in short: as §3
Rattus norvegicus [5] = organism: Rattus norvegicus; assay: Percent of maximal contractile response to compound in rat thoracic aorta strips in the presence of PBZ and CIR
Rattus norvegicus [6] = organism: Rattus norvegicus; assay: Percent of maximal contractile response to compound in rat thoracic aorta strips in the presence of PBZ and IDA
In short: (§4)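 Rat aortic strips were given PBZ for 20 min, then washed out and exposed to idazoxan for 60 min before cumulative analog curves (3×10^-8–10^-4 M). Readings were taken 35–45 min after each addition. Response is expressed as % of the 30 μM phenylephrine maximum. Mean ± SEM, n = 3–4.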

Rattus norvegicus [7] = organism: Rattus norvegicus; assay: Concentration that produces 50% of the maximal response to compound in rat thoracic aorta strips; format: functional; in short: as §3
Rattus norvegicus [8] = organism: Rattus norvegicus; assay: Concentration that produces 50% of the maximal response to compound in rat thoracic aorta strips in the presence of PBZ and CIR; format: functional
Rattus norvegicus [9] = organism: Rattus norvegicus; assay: Concentration that produces 50% of the maximal response to compound in rat thoracic aorta strips in the presence of PBZ and IDA; format: functional; in short: as §4
Rattus norvegicus [10] = organism: Rattus norvegicus; assay: Concentration that produces 50% of the maximal response to compound in rat thoracic aorta strips in the presence of nifedipine; format: functional; in short: as §1
Rattus norvegicus [11] = organism: Rattus norvegicus; assay: Concentration that produces 50% of the maximal response to compound with phenoxybenzamine pretreatment on rat thoracic aorta strips; format: functional; in short: as §2
Rattus norvegicus [12] = organism: Rattus norvegicus; assay: Concentration that produces 50% of the maximal response to compound without phenoxybenzamine pretreatment on rat thoracic aorta strips; format: functional; in short: as §3
Rattus norvegicus [13] = organism: Rattus norvegicus; assay: Percent of maximal contractile response to compound in rat thoracic aorta strips v
Rattus norvegicus [14] = organism: Rattus norvegicus; assay: Concentration that produces 50% of the maximal response to compound in rat thoracic aorta strips in the presence of PBZ and IDA
Rattus norvegicus [15] = organism: Rattus norvegicus; assay: Percent of maximal contractile response to compound in rat thoracic aorta strips in the presence of calcium deficient buffer
In short: (§5)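 Cumulative analog concentration-response curves were run on rat thoracic aorta strips in calcium-deficient PSS. Responses were read 35–45 min after each addition. Emax is relative to the maximal contraction of the compound alone in normal PSS. Mean ± SEM, n = 3–4; paired t test.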

Rattus norvegicus [16] = organism: Rattus norvegicus; assay: Percent of maximal contractile response to compound in rat thoracic aorta strips in the presence of verapamil
In short: (§6)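 Verapamil was given for 60 min before cumulative analog curves on rat aortic strips; the methods give 10^-5 M and the table footnote gives 10^-6 M. Responses were read 35–45 min after each addition. Emax is relative to the compound's own maximal contraction without verapamil. Mean ± SEM, n = 3–4.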

Rattus norvegicus [17] = organism: Rattus norvegicus; assay: Percent of maximal contractile response to compound in rat thoracic aorta strips presence of PBZ and CIR
Rattus norvegicus [18] = organism: Rattus norvegicus; assay: Percent of maximal contractile response to compound in rat thoracic aorta strips in the presence of PBZ and IDA at 0.1 uM
In short: (§7)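 Strips were exposed to 30 nM PBZ for 20 min, washed out, then held in idazoxan for 1 h: 0.1 μM or 1 μM. Analog-induced contractions were read 20–30 min after addition and expressed against the 30 μM phenylephrine maximum obtained before treatment.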

Rattus norvegicus [19] = organism: Rattus norvegicus; assay: Percent of maximal contractile response to compound in rat thoracic aorta strips in the presence of PBZ and IDA at 1 uM; in short: as §7
Rattus norvegicus [20] = organism: Rattus norvegicus; assay: Concentration that produces 50% of the maximal response to compound in rat thoracic aorta strips in the presence of PBZ and IDA at 0.1 uM; format: functional; in short: as §7
Rattus norvegicus [21] = organism: Rattus norvegicus; assay: Concentration that produces 50% of the maximal response to compound in rat thoracic aorta strips in the presence of PBZ and IDA at 1 uM; format: functional; in short: as §7
Rattus norvegicus [22] = organism: Rattus norvegicus; assay: Concentration that produces 50% of the maximal response to compound in rat thoracic aorta strips in the presence of calcium deficient buffer; format: functional; in short: as §5
Rattus norvegicus [23] = organism: Rattus norvegicus; assay: Concentration that produces 50% of the maximal response to compound in rat thoracic aorta strips in the presence of verapamil; format: functional; in short: as §6
[24] = Rattus norvegicus, Thoracic aorta, read-out: Emax
[25] = Rattus norvegicus, Thoracic aorta

Row | SMILES | EC50 (Rattus norvegicus [7]; [25]) [µM] | EC50 (Rattus norvegicus [8]) [µM] | EC50 (Rattus norvegicus [10]) [µM] | EC50 (Rattus norvegicus [11]) [µM] | EC50 (Rattus norvegicus [12]) [µM] | Emax (Rattus norvegicus [1]) [%] | Emax (Rattus norvegicus [2]) [%] | Emax (Rattus norvegicus [3]) [%] | Emax (Rattus norvegicus [4]; [24]) [%] | Emax (Rattus norvegicus [5]) [%] | other results
1 | O=C(CCl)Nc1ccc(CC2=NCCN2)cc1 |  |  |  | 129 | 116 |  | 32 | 41 |  |  | 
2 | Cc1ccc(CC2=NCCN2)cc1 |  |  |  |  | 57 |  | 5 | 14 |  |  | 
3 | CN(C)CCc1ccc(N=C=S)cc1 | 16.8 |  | 48.5 | 33 | 41 | 29 | 113 | 98 | 100 |  | Emax (Rattus norvegicus [4]; rat, in vitro): 91% and 94%; EC50 (Rattus norvegicus [7]): 16.9 µM and 16.3 µM
4 | Nc1ccc(CC2=NCCN2)cc1 |  |  |  | 31 | 3 |  | 9 | 69 |  |  | 

The next lines start with results.

Row | EC50 (Rattus norvegicus [7]; [25]) [µM] | EC50 (Rattus norvegicus [8]) [µM] | EC50 (Rattus norvegicus [10]) [µM] | EC50 (Rattus norvegicus [11]) [µM] | EC50 (Rattus norvegicus [12]) [µM] | SMILES | Emax (Rattus norvegicus [1]) [%] | Emax (Rattus norvegicus [2]) [%] | Emax (Rattus norvegicus [3]) [%] | Emax (Rattus norvegicus [4]; [24]) [%] | Emax (Rattus norvegicus [5]) [%] | other results
5 | 28.6 | 25.5 | 38.9 | 36 | 31 | S=C=Nc1ccc(Cc2ncc[nH]2)cc1 | 35 | 68 | 70 | 100 | 102 | Emax (Rattus norvegicus [6]): 79%; EC50 (Rattus norvegicus [9]): 40.9 µM
6 |  |  |  | 58 | 10 | S=C=Nc1ccc(CC2=NCCN2)cc1I |  | 28 | 31 |  |  | 
7 | 17.2 | 16.4 | 52.1 | 47 | 69 | S=C=Nc1ccc(OCC2=NCCN2)cc1 | 11 | 117 | 108 | 100 | 117 | Emax (Rattus norvegicus [13]): 110%; EC50 (Rattus norvegicus [14]): 16.1 µM
8 |  |  |  |  | 47 | O=C(CI)Nc1ccc(CC2=NCCN2)cc1 |  | 13 | 25 |  |  | 
9 | 18.3 | 14.9 | 67 | 29 | 29 | S=C=Nc1ccc(CCC2=NCCN2)cc1 | 21 | 102 | 107 | 100 | 100 | Emax (Rattus norvegicus [6]): 114%; EC50 (Rattus norvegicus [9]): 18.1 µM
10 |  | 43 | 19.8 | 52 | 48 | S=C=Nc1ccc(CC2=NCCN2)cc1 | 42 | 100 | 118 | 100 |  | Emax (Rattus norvegicus [15]): 34%; Emax (Rattus norvegicus [16]): 48%; Emax (Rattus norvegicus [17]): 94%; Emax (Rattus norvegicus [4]; rat, in vitro): 100%; Emax (Rattus norvegicus [18]): 104%; Emax (Rattus norvegicus [19]): 105%; EC50 (Rattus norvegicus [7]): 45 µM and 5.8 µM; EC50 (Rattus norvegicus [20]): 54 µM; EC50 (Rattus norvegicus [21]): 54 µM; EC50 (Rattus norvegicus [22]): 12.7 µM; EC50 (Rattus norvegicus [23]): 21.4 µM
